Assay results published in ChEMBL document CHEMBL1144182, “Antimicrobial and cytotoxic arylazoenamines. Part III: antiviral activity of selected classes of arylazoenamines” (Bioorg Med Chem, 2008).
Active and inactive are the calls of the source. No rule for the calls is given here.

Experiments:
[1] = test system: Bovine viral diarrhea virus 1; assay: Antiviral activity against BVDV infected in MDBK cells assessed as protection against virus-induced cytopathogenicity after 4 days by MTT assay; type: functional, organism-based; settings: Bovine viral diarrhea virus isolates and strains, 96 h
Summary of the method: (§1)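 MDBK (BVDV) or BHK-21 (YFV) cells were seeded at 3 × 10^4 or 5 × 10^4 cells/well respectively and grown overnight to confluent monolayers at 37 °C in 5% CO2. Monolayers were infected at m.o.i. 0.01 in serum-free medium. After 1 h, MEM Earle's with 1% FCS was added, with or without serial compound dilutions. After 3–4 days at 37 °C, viability was read by MTT. EC50 was taken as 50% protection from virus-induced cytopathogenicity.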

[2] = Cytotoxicity against mock-infected BHK cells assessed as reduction in cell viability after 96 hrs by MTT assay; type: cell-based, Mesocricetus auratus; settings: hamster
Summary of the method: (§2)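 Cytotoxicity run in parallel with the antiviral assays. MDBK seeded at 6 × 10^5 and BHK at 1 × 10^6 cells/mL in maintenance medium with or without serial compound dilutions. Incubated 48–96 h at 37 °C, 5% CO2, then viability read by MTT. CC50 is the concentration reducing mock-infected cell viability by 50%.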

[3] = test system: Human immunodeficiency virus 1; assay: Antiviral activity against HIV1 infected in MT4 cells assessed as virus-induced cytopathogenicity after 4 days; type: functional, organism-based
Yellow fever virus = assay: Antiviral activity against YFV infected in BHK21 cells assessed as protection against virus-induced cytopathogenicity after 4 days by MTT assay; type: functional, organism-based; settings: BHK-21, 96 h; summary of the method: as §1
[4] = Cytotoxicity against mock-infected african green monkey Vero76 cells assessed as reduction in cell viability after 96 hrs by MTT assay; type: cell-based, Vero; settings: chlorocebus sabaeus
[5] = Cytotoxicity against mock-infected human MT4 cells assessed as reduction in cell viability after 96 hrs by MTT assay; type: cell-based
Summary of the method: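 Exponentially growing MT-4 cells seeded at 1 × 10^5 cells/mL in RPMI-1640 with 10% FCS, penicillin and streptomycin, with or without serial compound dilutions. Incubated at 37 °C, 5% CO2; viability read by MTT after 96 h. CC50 is the concentration reducing mock-infected cell viability by 50%.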

Coxsackievirus B2 = assay: Antiviral activity against CVB2 infected in Vero76 cells assessed as reduction in virus plaque formation after 4 days by MTT assay; type: functional, organism-based; settings: Enterovirus B, Vero 76, 96 h
[6] = test system: Respiratory syncytial virus; assay: Antiviral activity against RSV infected in Vero76 cells assessed as reduction in virus plaque formation after 4 days by MTT assay; type: functional, organism-based; settings: human respiratory syncytial virus, Vero 76, 96 h
Poliovirus 1 = assay: Antiviral activity against Sb1 virus infected in Vero76 cells assessed as reduction in virus plaque formation after 4 days by MTT assay; type: functional, organism-based; settings: Enterovirus C, Sabin, Vero 76, 96 h
[7] = Cytotoxicity against mock-infected MDBK cells assessed as reduction in cell viability after 96 hrs by MTT assay; type: cell-based, Bos taurus; settings: cattle; summary of the method: as §2
[8] = test system: Vesicular stomatitis virus; assay: Antiviral activity against VSV infected in Vero76 cells assessed as reduction in virus plaque formation after 4 days by MTT assay; type: functional, organism-based; settings: Vero 76
Vaccinia virus = assay: Antiviral activity against VV infected in Vero76 cells assessed as reduction in virus plaque formation after 4 days by MTT assay; type: functional, organism-based; settings: Orthopoxvirus vaccinia; Vero 76

SMILES	EC50 [1] [µM]	CC50 at 96 h [2] [µM]	Activity [3]	EC50 (Yellow fever virus) [µM]	CC50 at 96 h [4] [µM]	CC50 at 96 h [5] [µM]	EC50 (Coxsackievirus B2) [µM]	EC50 [6] [µM]	EC50 (Poliovirus 1) [µM]	CC50 at 96 h [7] [µM]	Activity [8]	Activity (Vaccinia virus)
Clc1cccc(/N=N\C2=C3CCCCN3CCC2)c1	> 20	46	inactive	> 46	60	16	22	18	> 60	20	inactive	inactive
CC(=O)c1ccc(N2CCN(/C=C/N=N/c3ccccc3)CC2)cc1	> 8	49	inactive	> 49	11	21	> 11	0.9	> 11	8	inactive	inactive
FC(F)(F)c1cccc(N2CCN(/C=C/N=N/c3ccccc3)CC2)c1	> 9	43	inactive	9	11	30	> 11	4	> 11	9	inactive	inactive
Clc1ccc2c(/N=N/C3=C4CCCCN4CCC3)ccnc2c1	5	48	inactive	> 48	85	15	51	> 85	> 85	40	inactive	inactive
CN1CCC/C1=C\N=N\c1cc(C(F)(F)F)cc(C(F)(F)F)c1	> 36	48	inactive	> 48	93	2	> 93	> 93	> 93	36	inactive	inactive
Clc1ccc(/N=N\C2=C3CCCN3CCC2)cc1Cl	> 67	61	inactive	> 61	> 100	26	30	> 100	45	67	inactive	inactive
CN1CCC/C1=C\N=N\c1cccc([N+](=O)[O-])c1	5.5	> 100	inactive	> 100	> 100	25	> 100	> 100	> 100	> 100	inactive	inactive
Brc1cccc(/N=N\C2=C3CCCCN3CCC2)c1	> 10	49	inactive	> 49	> 100	9	18	> 100	> 100	10	inactive	inactive
CN1CCC/C1=C\N=N\c1ccccc1	10	> 100	inactive	> 100	82	> 100	19	20	> 82	> 100	inactive	inactive
CN1C=C(/N=N/c2cc(C(F)(F)F)cc(C(F)(F)F)c2)CCC1	> 64	82	inactive	> 82	> 100	> 100	> 100	> 100	> 100	64	inactive	inactive
